Measurements as given in ChEMBL document CHEMBL1126868, “Inhibitors of blood platelet cAMP phosphodiesterase. 4. Structural variation of the side-chain terminus of water-soluble 1,3-dihydro-2H-imidazo[4,5-b]quinolin-2-one derivatives” (J Med Chem, 1993).

How the values were obtained:
[1] = Aqueous solubility; assay type: physicochemical; details: read-out: S
In short: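 A 10-mg sample was placed in 0.5 mL water and diluted stepwise up to 10 mL, or until it dissolved. Solubility is reported in mg/mL.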

[2] = species on record: Homo sapiens; assay: Inhibition of human platelet aggregation induced by ADP after 3 min incubation with platelet rich plasma; assay type: functional; details: 0.05 h
In short: (§1)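 Human platelet-rich plasma was preincubated with drug for 3 min (standard) or 15 min, then aggregation was induced with 5.86 μM ADP. Aggregation at a range of drug concentrations was compared with vehicle-treated controls, and IC50 was taken from dose-response curves. Values are single, duplicate or triplicate (with SD) determinations.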

[3] = molecular target: Phosphodiesterase 3 (Homo sapiens, UniProt Q14432+Q13370); assay: Inhibition of human platelet aggregation cAMP PDE in vitro; assay type: functional
In short: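 Human platelet cAMP PDE assay run as in an earlier protocol, except that the [3H]adenosine product was resolved on DEAE Sephadex. Values are means of duplicate (deviation under 50% of mean) or triplicate determinations.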

[4] = species on record: Homo sapiens; assay: Inhibition of human platelet aggregation induced by ADP after 15 min incubation with platelet rich plasma; assay type: functional; details: 0.25 h; in short: as §1
[5] = % metabolized in monkey S-9 after 2 hours (10 ug/ml); assay type: ADME; details: simiiformes, monkey S-9 fraction; read-out: Activity
In short: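 Monkey liver homogenised at 0 °C in 3 volumes isotonic KCl (0.05 M phosphate, pH 7.4), spun 9000g 30 min to give S-9. Triplicate incubations at 37 °C for 2 h with cofactor mix (glucose-6-phosphate, NADP, nicotinamide, MgCl2), final drug 1 or 10 μg/mL. Parent measured by fluorescence HPLC after MeOH protein precipitation; % metabolized = 100% minus % remaining at 2 h versus t=0.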

[6] = half-life (t1/2 min); assay type: ADME
In short: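 Same monkey liver S-9 incubation (37 °C, final drug 1 or 10 μg/mL, triplicate). Aliquots taken at 0, 15, 30, 60, 90 and 120 min, quenched with MeOH and analysed for parent by fluorescence HPLC peak height. Half-life = ln 2 divided by the slope of a least-squares linear regression of peak height against time.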

| SMILES | solubility [1] [µg/mL] | IC50 [2] [nM] | IC50 [3] [nM] | IC50 [4] [nM] | metabolised at 2 h, 10 ug/ml [5] [%] | half-life [6] [h] |
| --- | --- | --- | --- | --- | --- | --- |
| Cl.O=S(=O)(CCCOc1ccc2[nH]c3nc(O)nc-3cc2c1)N1CCN(c2nc3ccccc3s2)CC1 | 1000 | 4880 |  |  |  |  |
| CCOC(=O)N1CCC(n2nnnc2CCCOc2ccc3[nH]c4nc(O)nc-4cc3c2)CC1 | < 1000 | 420 |  |  |  |  |
| CCC(CC)CN1CCC(S(=O)(=O)CCCCOc2ccc3[nH]c4nc(O)nc-4cc3c2)CC1.Cl | 5000 | 21 |  |  |  |  |
| CCCC(CCC)CN1CCC(S(=O)(=O)CCCOc2ccc3[nH]c4nc(O)nc-4cc3c2)CC1.Cl | 1000 | 230 |  |  |  |  |
| Cl.O=C(NCCCOc1ccc2[nH]c3nc(O)nc-3cc2c1)N1CCN(CC2CCCCCC2)CC1 | 2000 | 54 |  |  |  |  |
| Cl.Oc1nc2cc3cc(OCCCc4nnnn4C4CCNCC4)ccc3[nH]c-2n1 | > 20000 | 11600 |  |  |  |  |
| CCC(CC)CN1CCN(S(=O)(=O)CCCOc2ccc3[nH]c4nc(O)nc-4cc3c2)CC1.Cl | > 10000 | 160 | 5.14 | 40 | 38.8 | 2.87 |
| CCCC(CCC)CN1CCC(n2nnnc2CCCOc2ccc3[nH]c4nc(O)nc-4cc3c2)CC1.Cl | 2000 | 82 |  |  |  |  |
| CC(C)CN1CCC(n2nnnc2CCCOc2ccc3[nH]c4nc(O)nc-4cc3c2)CC1.Cl | > 10000 | 9.4 |  |  |  |  |
| Cl.O=C(NCCCOc1ccc2[nH]c3nc(O)nc-3cc2c1)N1CCN(c2ccccn2)CC1 | 500 | 690 |  |  |  |  |
| Cl.O=C(NCCCOc1ccc2[nH]c3nc(O)nc-3cc2c1)N1CCN(Cc2cccs2)CC1 | > 10000 | 160 |  |  |  |  |
| O=CN1CCN(S(=O)(=O)CCCOc2ccc3[nH]c4nc(O)nc-4cc3c2)CC1 | < 1000 | 13000 |  |  |  |  |
| Cl.O=S(=O)(CCCOc1ccc2[nH]c3nc(O)nc-3cc2c1)C1CCN(CCC2CCCCC2)CC1 | < 5000 | 48 |  |  |  |  |
| Cl.O=C(NCCCOc1ccc2[nH]c3nc(O)nc-3cc2c1)N1CCN(c2ncccn2)CC1 | 100 | 320 |  |  |  |  |
| Cl.O=C(NCCCOc1ccc2[nH]c3nc(O)nc-3cc2c1)N1CCN(Cc2ccc(F)cc2)CC1 | > 20000 | 350 | 2.78 | 50 | 70 | 1.08 |
| CC(C)CN1CCN(C(=O)NCCCOc2ccc3[nH]c4nc(O)nc-4cc3c2)CC1.Cl | > 20000 | 180 |  |  |  |  |
| Cl.Oc1nc2cc3cc(OCCCCc4nnnn4C4CCN(CC5CCCCC5)CC4)ccc3[nH]c-2n1 | > 5000 | 20 |  |  |  |  |
| Cl.O=C(NCCCOc1ccc2[nH]c3nc(O)nc-3cc2c1)N1CCN(Cc2ccsc2)CC1 | 3000 | 280 |  |  |  |  |
| Cl.O=S(=O)(CCCOc1ccc2[nH]c3nc(O)nc-3cc2c1)C1CCNCC1 | > 10000 | > 66000 |  |  |  |  |
| Cl.Oc1nc2cc3cc(OCCCc4nnnn4C4CCN(CC5CCCCCC5)CC4)ccc3[nH]c-2n1 | 1000 | 17 |  |  |  |  |
| CCOC(=O)N1CCC(S(=O)(=O)CCCOc2ccc3[nH]c4nc(O)nc-4cc3c2)CC1 | < 1000 | 650 |  |  |  |  |
| Cl.O=C(NCCCOc1ccc2[nH]c3nc(O)nc-3cc2c1)N1CCN(CC2CCCCO2)CC1 (stereo not given) | > 20000 | 160 |  |  |  |  |
| Cl.O=S(=O)(CCCCOc1ccc2[nH]c3nc(O)nc-3cc2c1)C1CCNCC1 | > 10000 | 14800 |  |  |  |  |
| Cl.O=S(=O)(CCCOc1ccc2[nH]c3nc(O)nc-3cc2c1)N1CCN(Cc2cccc(C(F)(F)F)c2)CC1 | 2000 | 320 |  |  |  |  |
| Cl.Cl.O=S(=O)(CCCOc1ccc2[nH]c3nc(O)nc-3cc2c1)N1CCN(Cc2ccc(Cl)cc2)CC1 | > 20000 | 530 |  |  |  |  |
| Cl.Oc1nc2cc3cc(OCCCCc4nnnn4C4CCN(Cc5ccccc5)CC4)ccc3[nH]c-2n1 | > 5000 | 31 |  |  |  |  |

Further compounds by falling IC50 [2], results first:

| solubility [1] [µg/mL] | IC50 [2] [nM] | IC50 [3] [nM] | IC50 [4] [nM] | metabolised at 2 h, 10 ug/ml [5] [%] | half-life [6] [h] | SMILES |
| --- | --- | --- | --- | --- | --- | --- |
| > 20000 | 15500 |  |  |  |  | Cl.O=S(=O)(CCCOc1ccc2[nH]c3nc(O)nc-3cc2c1)N1CCNCC1 |
| > 20000 | 9860 |  |  |  |  | Cl.O=C(NCCCOc1ccc2[nH]c3nc(O)nc-3cc2c1)N1CCC(N2CCCCC2)CC1 |
| > 20000 | 8150 |  |  |  |  | Cl.O=C(NCCCOc1ccc2[nH]c3nc(O)nc-3cc2c1)N1CCNCC1 |
| 5000 | 5330 |  |  |  |  | Cl.Oc1nc2cc3cc(OCCCCc4nnnn4C4CCNCC4)ccc3[nH]c-2n1 |
| > 20000 | 2410 |  |  |  |  | Cl.O=S(=O)(CCCOc1ccc2[nH]c3nc(O)nc-3cc2c1)N1CCN(c2nc3ccccc3o2)CC1 |
| < 5000 | 2040 |  |  |  |  | Cl.O=S(=O)(CCCOc1ccc2[nH]c3nc(O)nc-3cc2c1)N1CCN(CCC2CCCCC2)CC1 |
| < 10000 | 1040 |  |  |  |  | Cl.O=S(=O)(CCCOc1ccc2[nH]c3nc(O)nc-3cc2c1)N1CCN(CCc2ccccc2)CC1 |
| > 20000 | 460 |  |  |  |  | COc1ccc(CN2CCN(S(=O)(=O)CCCOc3ccc4[nH]c5nc(O)nc-5cc4c3)CC2)cc1.Cl |
| < 1000 | 410 |  |  |  |  | CCOC(=O)N1CCC(S(=O)(=O)CCCCOc2ccc3[nH]c4nc(O)nc-4cc3c2)CC1 |
| > 20000 | 310 | 1.11 | 50 | 46.8 | 2.17 | Cl.O=C(NCCCOc1ccc2[nH]c3nc(O)nc-3cc2c1)N1CCN(Cc2ccccc2)CC1 |
| 250 | 300 |  |  |  |  | Cl.O=C(NCCCOc1ccc2[nH]c3nc(O)nc-3cc2c1)N1CCN(CCc2ccccc2)CC1 |
| 200 | 290 |  |  |  |  | Cl.Cl.O=C(NCCCOc1ccc2[nH]c3nc(O)nc-3cc2c1)N1CCN(Cc2ccc(Cl)cc2)CC1 |
| 500 | 130 |  |  |  |  | CCCC(CCC)CN1CCN(C(=O)NCCCOc2ccc3[nH]c4nc(O)nc-4cc3c2)CC1.Cl |
| < 5000 | 130 |  |  |  |  | Cl.O=S(=O)(CCCOc1ccc2[nH]c3nc(O)nc-3cc2c1)C1CCN(CCc2ccccc2)CC1 |
| > 20000 | 110 | 2.56 | 60 | 49.4 | 2.02 | Cl.O=S(=O)(CCCOc1ccc2[nH]c3nc(O)nc-3cc2c1)N1CCN(CC2CCCCC2)CC1 |
| < 1000 | 100 |  |  |  |  | CCOC(=O)N1CCC(n2nnnc2CCCCOc2ccc3[nH]c4nc(O)nc-4cc3c2)CC1 |

| solubility [1] [µg/mL] | IC50 [2] [nM] | IC50 [3] [nM] | IC50 [4] [nM] | metabolised at 2 h, 10 ug/ml [5] [%] | half-life [6] [h] | SMILES |
| --- | --- | --- | --- | --- | --- | --- |
| 700 | 94 |  |  |  |  | Cl.O=C(NCCCOc1ccc2[nH]c3nc(O)nc-3cc2c1)N1CCN(CC2CCCC2)CC1 |
| < 5000 | 83 |  |  |  |  | Cl.Oc1nc2cc3cc(OCCCc4nnnn4C4CCN(CCc5ccccc5)CC4)ccc3[nH]c-2n1 |
| 500 | 72 |  |  |  |  | Cl.O=C(NCCCOc1ccc2[nH]c3nc(O)nc-3cc2c1)N1CCN(CCC2CCCCC2)CC1 |
| > 10000 | 71 |  |  |  |  | Cl.Oc1nc2cc3cc(OCCCc4nnnn4C4CCN(CC5CCCCO5)CC4)ccc3[nH]c-2n1 (stereo not given) |
| 2000 | 67 |  |  |  |  | Cl.O=S(=O)(CCCCOc1ccc2[nH]c3nc(O)nc-3cc2c1)C1CCN(Cc2ccc(F)cc2)CC1 |
| > 5000 | 51 |  |  |  |  | Cl.Oc1nc2cc3cc(OCCCCc4nnnn4C4CCN(Cc5ccc(F)cc5)CC4)ccc3[nH]c-2n1 |
| > 20000 | 42 | 1.25 | 7 | 37.3 | 2.68 | CCC(CC)CN1CCN(C(=O)NCCCOc2ccc3[nH]c4nc(O)nc-4cc3c2)CC1.Cl |
| 5000 | 42 |  |  |  |  | Cl.O=S(=O)(CCCCOc1ccc2[nH]c3nc(O)nc-3cc2c1)C1CCN(Cc2ccccc2)CC1 |
| < 5000 | 38 |  |  |  |  | Cl.O=S(=O)(CCCOc1ccc2[nH]c3nc(O)nc-3cc2c1)C1CCN(Cc2cccc(C(F)(F)F)c2)CC1 |
| > 10000 | 34 |  |  |  |  | Cl.O=S(=O)(CCCOc1ccc2[nH]c3nc(O)nc-3cc2c1)C1CCN(CC2CCCCO2)CC1 (stereo not given) |
| > 10000 | 30 | 1.13 | 8.4 | 15.2 | 7.55 | Cl.O=S(=O)(CCCOc1ccc2[nH]c3nc(O)nc-3cc2c1)C1CCN(CC2CCCCC2)CC1 |
| 2000 | 30 |  |  |  |  | Cl.O=S(=O)(CCCCOc1ccc2[nH]c3nc(O)nc-3cc2c1)C1CCN(CC2CCCCC2)CC1 |
| > 10000 | 27 |  |  |  |  | CC(C)CN1CCC(S(=O)(=O)CCCOc2ccc3[nH]c4nc(O)nc-4cc3c2)CC1.Cl |
| > 5000 | 12 |  |  |  |  | CCC(CC)CN1CCC(n2nnnc2CCCCOc2ccc3[nH]c4nc(O)nc-4cc3c2)CC1.Cl |
| > 10000 | 9 |  |  |  |  | CC(C)CN1CCC(n2nnnc2CCCCOc2ccc3[nH]c4nc(O)nc-4cc3c2)CC1.Cl |
| 3000 | 9 |  |  |  |  | Cl.Oc1nc2cc3cc(OCCCc4nnnn4C4CCN(CC5CCCC5)CC4)ccc3[nH]c-2n1 |
